{
  "source": "paper PMC11399684",
  "about": "(Saudi Pharmaceutical Journal : SPJ, 2024)",
  "key": {"[1]": {"test": "Tissue distribution study", "format": "in vivo, male Wistar rats", "conditions": "for AUCtol / AUMC / Cl: after MPG2ER 10 mg/kg i.p.; for Cmax / MRT / Tmax / half-life: male, Wistar, rat, ip, 10 mg/kg", "procedure,_shortened": "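Male Wistar rats (200 ± 50 g), fasted, were dosed intraperitoneally with the formulation at 10 mg/kg drug equivalent in 5 % v/v DMSO, with 4 rats per time point. At 0.5, 1, 2, 4, 6, 12, 24, 48, 72 and 96 h, rats were killed by cervical dislocation. Excised tissues were homogenised, protein-precipitated in a single step and assayed for drug by HPLC.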"}, "[2]": {"test": "Plasma pharmacokinetic study", "format": "in vivo, male Wistar rats", "conditions": "drug delivered by MPG2 (MPG2ER), intraperitoneal", "procedure,_shortened": "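Male Wistar rats (200 ± 50 g), fasted, got a single intraperitoneal dose of the dendrimer formulation at 10 mg/kg drug equivalent in 5 % v/v DMSO, with 4 rats per time point. Retro-orbital blood (0.5 ml) was drawn at 0.5–96 h and centrifuged for 10 min at 12000 rpm, 4 °C. Plasma underwent single-step protein precipitation and HPLC at 254 nm. Parameters came from non-compartmental analysis.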"}},
  "data": [
    {"smiles": "CC(C)c1nc(CN(C)C(=O)N[C@H](C(=O)N[C@@H](Cc2ccccc2)C[C@H](O)[C@H](Cc2ccccc2)NC(=O)OCc2cncs2)C(C)C)cs1", "note": "[RTV, ritonavir]", "values": [
      {"measurement": "AUCtol", "setting": "[1]; Brain", "result": "9.25±2.074 (μg/mL)*hr"},
      {"measurement": "AUMC", "setting": "[1]; Brain", "result": "97.42± 68.213 (μg/mL)*hr"},
      {"measurement": "Cl", "setting": "[1]; Brain", "result": "0.270± 0.008 (μg/kg)/((μg/mL)/hr"},
      {"measurement": "AUCtol", "setting": "[1]; Heart", "result": "18.34±1.190 (μg/mL)*hr"},
      {"measurement": "AUMC", "setting": "[1]; Heart", "result": "285.923± 47.303 (μg/mL)*hr"},
      {"measurement": "Cl", "setting": "[1]; Heart", "result": "0.136± 0.032 (μg/kg)/((μg/mL)/hr"},
      {"measurement": "AUCtol", "setting": "[1]; Kidney", "result": "29.27±1.620 (μg/mL)*hr"},
      {"measurement": "AUMC", "setting": "[1]; Kidney", "result": "641.30± 73.625 (μg/mL)*hr"},
      {"measurement": "Cl", "setting": "[1]; Kidney", "result": "0.087± 0.036 (μg/kg)/((μg/mL)/hr"},
      {"measurement": "AUCtol", "setting": "[1]; Liver", "result": "14.51±2.024 (μg/mL)*hr"},
      {"measurement": "AUMC", "setting": "[1]; Liver", "result": "240.78± 26.201 (μg/mL)*hr"},
      {"measurement": "Cl", "setting": "[1]; Liver", "result": "0.172± 0.012 (μg/kg)/((μg/mL)/hr"},
      {"measurement": "AUCtol", "setting": "[1]; Lymph Node", "result": "25.07±1.305 (μg/mL)*hr"},
      {"measurement": "AUMC", "setting": "[1]; Lymph Node", "result": "421.67± 81.067 (μg/mL)*hr"},
      {"measurement": "Cl", "setting": "[1]; Lymph Node", "result": "0.085± 0.007 (μg/kg)/((μg/mL)/hr"},
      {"measurement": "AUCtol", "setting": "[1]; Spleen", "result": "25.82±0.934 (μg/mL)*hr"},
      {"measurement": "AUMC", "setting": "[1]; Spleen", "result": "464.21± 27.094 (μg/mL)*hr"},
      {"measurement": "Cl", "setting": "[1]; Spleen", "result": "0.091± 0.043 (μg/kg)/((μg/mL)/hr"},
      {"measurement": "Cmax", "setting": "[1]; brain", "result": "790 ± 32", "unit": "ng/mL"},
      {"measurement": "MRT", "setting": "[1]; brain", "result": "10.5 ± 1", "unit": "h"},
      {"measurement": "Tmax", "setting": "[1]; brain", "result": 4, "unit": "h"},
      {"measurement": "half-life", "setting": "[1]; brain", "result": "400 ± 47.5", "unit": "min"},
      {"measurement": "Cmax", "setting": "[1]; heart", "result": "2400 ± 15", "unit": "ng/mL"},
      {"measurement": "MRT", "setting": "[1]; heart", "result": "15.6 ± 1.93", "unit": "h"},
      {"measurement": "Tmax", "setting": "[1]; heart", "result": 4, "unit": "h"},
      {"measurement": "half-life", "setting": "[1]; heart", "result": "803 ± 27", "unit": "min"},
      {"measurement": "Cmax", "setting": "[1]; kidney", "result": "2490 ± 55", "unit": "ng/mL"},
      {"measurement": "MRT", "setting": "[1]; kidney", "result": "21.9 ± 0.761", "unit": "h"},
      {"measurement": "Tmax", "setting": "[1]; kidney", "result": 4, "unit": "h"},
      {"measurement": "half-life", "setting": "[1]; kidney", "result": "880 ± 39.1", "unit": "min"},
      {"measurement": "Cmax", "setting": "[1]; liver", "result": "2890 ± 21", "unit": "ng/mL"},
      {"measurement": "MRT", "setting": "[1]; liver", "result": "16.6 ± 0.272", "unit": "h"},
      {"measurement": "Tmax", "setting": "[1]; liver", "result": 4, "unit": "h"},
      {"measurement": "half-life", "setting": "[1]; liver", "result": "653 ± 19.5", "unit": "min"},
      {"measurement": "Cmax", "setting": "[1]; lymph node", "result": "2030 ± 42", "unit": "ng/mL"},
      {"measurement": "MRT", "setting": "[1]; lymph node", "result": "16.3 ± 0.937", "unit": "h"},
      {"measurement": "Tmax", "setting": "[1]; lymph node", "result": 4, "unit": "h"},
      {"measurement": "half-life", "setting": "[1]; lymph node", "result": "776 ± 65.5", "unit": "min"},
      {"measurement": "Cmax", "setting": "[1]; spleen", "result": "2130 ± 24", "unit": "ng/mL"},
      {"measurement": "MRT", "setting": "[1]; spleen", "result": "18 ± 1", "unit": "h"},
      {"measurement": "Tmax", "setting": "[1]; spleen", "result": 4, "unit": "h"},
      {"measurement": "half-life", "setting": "[1]; spleen", "result": "782 ± 61.5", "unit": "min"},
      {"measurement": "Duration of sustained release in plasma", "setting": "[2]", "result": "≤ 72", "unit": "h"}
    ]},
    {"smiles": "O=C1Nc2ccc(Cl)cc2[C@@](C#CC2CC2)(C(F)(F)F)O1", "note": "[EFV, efavirenz]", "values": [
      {"measurement": "AUCtol", "setting": "[1]; Brain", "result": "124±1.660 (μg/mL)*hr"},
      {"measurement": "AUMC", "setting": "[1]; Brain", "result": "3245±73.69 (μg/mL)*hr"},
      {"measurement": "Cl", "setting": "[1]; Brain", "result": "0.08064±0.001 (μg/kg)/((μg/mL)/hr"},
      {"measurement": "AUCtol", "setting": "[1]; Heart", "result": "132.1±1.150 (μg/mL)*hr"},
      {"measurement": "AUMC", "setting": "[1]; Heart", "result": "4027 ±87.53 (μg/mL)*hr"},
      {"measurement": "Cl", "setting": "[1]; Heart", "result": "0.07601±0.003 (μg/kg)/((μg/mL)/hr"},
      {"measurement": "AUCtol", "setting": "[1]; Kidney", "result": "121.2±0.164 (μg/mL)*hr"},
      {"measurement": "AUMC", "setting": "[1]; Kidney", "result": "3190±6.976 (μg/mL)*hr"},
      {"measurement": "Cl", "setting": "[1]; Kidney", "result": "0.08248±0.001 (μg/kg)/((μg/mL)/hr"},
      {"measurement": "AUCtol", "setting": "[1]; Liver", "result": "97.88±1.146 (μg/mL)*hr"},
      {"measurement": "AUMC", "setting": "[1]; Liver", "result": "2959±32.860 (μg/mL)*hr"},
      {"measurement": "Cl", "setting": "[1]; Liver", "result": "0.1075±0.008 (μg/kg)/((μg/mL)/hr"},
      {"measurement": "AUCtol", "setting": "[1]; Lymph Node", "result": "96.33±0.190 (μg/mL)*hr"},
      {"measurement": "AUMC", "setting": "[1]; Lymph Node", "result": "3143±75.49 (μg/mL)*hr"},
      {"measurement": "Cl", "setting": "[1]; Lymph Node", "result": "0.1038±0.002 (μg/kg)/((μg/mL)/hr"},
      {"measurement": "AUCtol", "setting": "[1]; Spleen", "result": "88±2.205 (μg/mL)*hr"},
      {"measurement": "AUMC", "setting": "[1]; Spleen", "result": "2799±81.109 (μg/mL)*hr"},
      {"measurement": "Cl", "setting": "[1]; Spleen", "result": "0.1156±0.002 (μg/kg)/((μg/mL)/hr"},
      {"measurement": "Cmax", "setting": "[1]; brain", "result": "6653 ± 35", "unit": "ng/mL"},
      {"measurement": "MRT", "setting": "[1]; brain", "result": "26.2 ± 0.284", "unit": "h"},
      {"measurement": "Tmax", "setting": "[1]; brain", "result": 6, "unit": "h"},
      {"measurement": "half-life", "setting": "[1]; brain", "result": "811.8 ± 5.28", "unit": "min"},
      {"measurement": "Cmax", "setting": "[1]; heart", "result": "4674 ± 25", "unit": "ng/mL"},
      {"measurement": "MRT", "setting": "[1]; heart", "result": "30.3 ± 1.28", "unit": "h"},
      {"measurement": "Tmax", "setting": "[1]; heart", "result": 6, "unit": "h"},
      {"measurement": "half-life", "setting": "[1]; heart", "result": "1160 ± 35.9", "unit": "min"},
      {"measurement": "Cmax", "setting": "[1]; kidney", "result": "5342 ± 20", "unit": "ng/mL"},
      {"measurement": "MRT", "setting": "[1]; kidney", "result": "27.3 ± 1.02", "unit": "h"},
      {"measurement": "Tmax", "setting": "[1]; kidney", "result": 6, "unit": "h"},
      {"measurement": "half-life", "setting": "[1]; kidney", "result": "1051.2 ± 0.762", "unit": "min"},
      {"measurement": "Cmax", "setting": "[1]; liver", "result": "5980 ± 83", "unit": "ng/mL"},
      {"measurement": "MRT", "setting": "[1]; liver", "result": "30.7 ± 0.384", "unit": "h"},
      {"measurement": "Tmax", "setting": "[1]; liver", "result": 6, "unit": "h"},
      {"measurement": "half-life", "setting": "[1]; liver", "result": "1010 ± 65.3", "unit": "min"},
      {"measurement": "Cmax", "setting": "[1]; lymph node", "result": "3440 ± 48", "unit": "ng/mL"},
      {"measurement": "MRT", "setting": "[1]; lymph node", "result": "32.63 ± 0.113", "unit": "h"},
      {"measurement": "Tmax", "setting": "[1]; lymph node", "result": 6, "unit": "h"},
      {"measurement": "half-life", "setting": "[1]; lymph node", "result": "1260 ± 3.24", "unit": "min"},
      {"measurement": "Cmax", "setting": "[1]; spleen", "result": "4580 ± 69", "unit": "ng/mL"},
      {"measurement": "MRT", "setting": "[1]; spleen", "result": "32.1 ± 1.65", "unit": "h"},
      {"measurement": "Tmax", "setting": "[1]; spleen", "result": 6, "unit": "h"},
      {"measurement": "half-life", "setting": "[1]; spleen", "result": "1320 ± 15", "unit": "min"},
      {"measurement": "Duration of sustained release in plasma", "setting": "[2]", "result": "up to 96 hrs"}
    ]}
  ]
}
